Source: PubChem BioAssay (Broad Institute)
Compounds with a hit are over-represented: about 4.4% of the library has one in this group of screens.
Calb FLC: C. albicans growth inhibition with fluconazole, primary screen, CaCi-2 strain, Alamar Blue fluorescence; growth inhibition, % (test concentration not listed); C. albicans CaCi-2 (fluconazole-resistant clinical isolate) + fluconazole, 48 h; actives 0.57% (n = 300,000); AID 1979, 2009;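 active means growth inhibition above about 58% in most replicates, limit read from the data, passing the limit was not always enough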;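 further: all wells also contain fluconazole at 8 µg/ml as a sub-toxic cotreatment; 0% = median of DMSO wells and 100% = median of geldanamycin control wells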
HIF act: HIF pathway transcriptional activators, primary screen, cell-based, U2OS HRE-luciferase, luminescence. U2OS HRE-luciferase reporter; normalized: DMSO 0%, desferrioxamine 100%. activation, % at 7.5 µM (by protocol). actives 0.32% (n = 300,000);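 active means mean activation of at least 10% of the iron chelator positive control signal, with at least half of replicates also reaching 10%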
HSF1 activator: HSF-1 activators, primary screen, NIH3T3-HGL cells, MG132 stress, luminescence, single point | NIH3T3-HGL HSF-1 luciferase reporter, 8 h; 100% = twice DMSO control signal | activation, % at 9 µM | actives 1.7% (n = 300,000) | AID 504408, 2011;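 active means mean replicate activation of at least 50% with a set share of replicates each reaching 50%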;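 further: 0% = median of the neutral control wells and 100% = twice that signal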
HSF1 inh: HSF1 inhibitors in luciferase reporter cells, primary screen, cell-based, NIH3T3, luminescence; activity change, negative = inhibition, % at 7.5 µM (by protocol); AID 2098, 2009; actives 0.77% (n = 300,000); NIH3T3-HGL HSE-luciferase, MG132-induced, luminescence 8 h; stronger effect = lower value;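 active means more than half of replicate wells show activity change below -50%, luminescence cut by over half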;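 further: luciferase reports HSF-1 transcriptional activity via heat shock element; 0% = median of DMSO wells and -100% = zero luminescence signal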
T cruzi repl: inhibitors of intracellular T. cruzi growth, primary screen, luminescence, NIH3T3 host cells. T. cruzi beta-gal in NIH3T3, 90 h. inhibition, % (test concentration not listed). actives 1.4% (n = 300,000). AID 1885, 2009;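 active means mean inhibition across valid replicates above about 55%, limit read from the data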;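 further: signal also drops with host cell toxicity which is not excluded here; 0% = plate median of DMSO wells and 100% = zero luminescence signal; higher percent means less beta-gal luminescence so fewer parasites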
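Assay system: NIH/3T3 host cells with β-galactosidase reporter T. cruzi; input: 5,000 host fibroblasts per well; compound: single 50 nL compound addition per well in DMSO; timing: ≥90 h infection period, 3 h prior cell attachment; measured by: GalScreen β-gal luminescence, detergent lysis, 60 min; evaluation: percent inhibition of parasite-derived β-gal signal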
The depositor's hits bear a star.

`CN(c1ccccc1)S(=O)(=O)c1ccc(Cl)c(C(=O)Nc2nc3ccccc3[nH]2)c1` gave Calb FLC 2, HIF act 0, HSF1 activator -7, HSF1 inh -4 and T cruzi repl -2.
CC(C(=O)NC1CC(C)(C)NC(C)(C)C1)c1ccc([N+](=O)[O-])cc1 (stereo not drawn) was read as Calb FLC 14, HIF act 0, HSF1 activator -62, HSF1 inh -59* and T cruzi repl -13.
Screening CCC(CC)N=C1NS(=O)(=O)c2cc([N+](=O)[O-])ccc21 returned Calb FLC -4, HIF act 0, HSF1 activator 11, HSF1 inh 16 and T cruzi repl inconclusive.
Screening CC(C)(C)c1ccc(-n2ncc3c2CCCC3NC(=O)C2(C(N)=O)CC2)cc1 (stereo not drawn) returned Calb FLC -9, HIF act 1, HSF1 activator -1, HSF1 inh -4 and T cruzi repl -8.
Screening O=C(NCc1ccco1)C(c1ccc(F)cc1)N(C(=O)Cc1cccs1)c1cccnc1 (stereo not drawn) returned Calb FLC 15, HIF act 0, HSF1 activator 6, HSF1 inh 12 and T cruzi repl -13.
O=C(CN1CCN(c2ccc(O)cc2)CC1)NC(c1ccccc1)c1ccccc1 was read as Calb FLC 114*, HIF act 1, HSF1 activator 27, HSF1 inh -2 and T cruzi repl 12.
`O=C(NC1CCN(Cc2ccccc2)CC1)C1CCN(S(=O)(=O)c2ccc(Cl)cc2)CC1` gave Calb FLC -20, HIF act 0, HSF1 activator -4, HSF1 inh -1 and T cruzi repl 47.
Oc1ccccc1-n1nc2ccc3nonc3c2n1 was read as Calb FLC -9, HIF act 0, HSF1 activator -1, HSF1 inh 1 and T cruzi repl -10.
For CC(=O)C[C@H]1c2cc(F)ccc2S(=O)(=O)N1c1ccc(N(C)C)cc1 the results were Calb FLC -9, HIF act 2, HSF1 activator -65, HSF1 inh -62* and T cruzi repl -11.
COc1ccc(Cc2nnc(-c3ccccc3)o2)cc1 was read as Calb FLC -7, HIF act 1, HSF1 activator 42, HSF1 inh 20 and T cruzi repl -9.
For CC(=O)NC(c1ccc(C)cc1)c1cc(Cl)c2cccnc2c1O (stereo not drawn) the results were Calb FLC -3, HIF act 9.8*, HSF1 activator -85, HSF1 inh -83* and T cruzi repl 62*.
For COc1cccc(/C=N/Nc2ccc([N+](=O)[O-])cn2)c1O the results were Calb FLC 97*, HIF act 50*, HSF1 activator 96*, HSF1 inh 63 and T cruzi repl 25.
Cc1[nH]c2ccc(-c3nnc(SCC(=O)N4CCCc5ccccc54)o3)cc2c1C was read as Calb FLC 5, HSF1 activator 1, HSF1 inh 3 and T cruzi repl 79*.
For Cc1cc(C)c2nc(N(CCCN(C)C)C(=O)c3ccc(S(=O)(=O)N4CCCCCC4)cc3)sc2c1 the results were Calb FLC 3, HIF act 0, HSF1 activator -3, HSF1 inh -1 and T cruzi repl 54.
Screening COc1ccc(S(=O)(=O)N(CC(=O)NCc2cccnc2)c2ccc(C)cc2)cc1OC returned Calb FLC 9, HIF act 0, HSF1 activator 19, HSF1 inh 4 and T cruzi repl -1.
Cc1ccccc1CN1C(=O)CSc2ccc(C(=O)N3CCOCC3)cc21 was read as Calb FLC -2, HIF act 23*, HSF1 activator 2, HSF1 inh 1 and T cruzi repl 2.
COc1cccc(NC(=S)Nc2cc(C)cc(C)n2)c1 was read as Calb FLC 2, HIF act 4, HSF1 activator 56*, HSF1 inh 21 and T cruzi repl 2.
Screening O=C(CSCc1ccc(C(=O)O)cc1)Nc1ccc2ccccc2c1 returned Calb FLC 12, HIF act 1, HSF1 activator -11, HSF1 inh 11 and T cruzi repl -13.
